High-throughput results as filed in PubChem.
TCR-CD3 inh: blocks the human TCR-CD3 interaction. TAMRA-labeled TCR probe fluorescence, biochemical. inhibition, % at 9.4 µM. 0.37% of 360,000 active; in the data active = inhibition above about 19%;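 also: recombinant mutant TCR 2C K166C tagged with TAMRA read by polarization; 0% = receptor in buffer alone and 100% = receptor with positive control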
Tn6 DDE FP: inhibitors of Tn6 peptide binding to human fibrin DD(E); 0.21% of 370,000 active; P02675; inhibition, % at 8.3 µM; Fibrin DD(E) TRITC-Tn6 fluorescence polarization displacement; AID 720509;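 active = inhibition above a per-campaign cutoff: mean of compounds within control limits plus 3 SD, cut at about 15% in these data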;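 also: 0% = median of all compound wells on the plate and 100% = blocking peptide control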
DDE Tn7 FP inh: inhibitors of Tn7 peptide binding to human fibrin DD(E); 0.13% of 370,000 active; inhibition, % at 8.3 µM; FP displacement of FITC-Tn7 peptide from fibrin DD(E); 0% = median of compound wells per plate;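 active = inhibition above the mean of compounds falling within the control limits plus 3 SD of them, cut at about 14% in these data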;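 also: 0% = plate median of compound wells and 100% = 10 µM Aha-Tn7 peptide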
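Assay system: Human clot-derived fibrin DD(E) complex | Buffer or medium: Tris/NaCl/CaCl2 buffer, pH 7.8 | Repeats: One replicate per compound | Benchmarks: Aha-Tn7 high control | Measure: % inhibition scaled between sample-field median and high-control FP | Schedule: 10 min plus 3 h, room temperature | Signal: Fluorescence polarization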
HTRA1 inh: inhibitors of human serine peptidase HTRA1; inhibition, % at 5.96 µM; 0.5% of 340,000 active; recombinant HTRA1, FP-rhodamine activity-based probe, fluorescence polarization; Q92743; in the data active = inhibition above about 36%;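 also: 0% = enzyme with DMSO and 100% = wells lacking enzyme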
Target sequence (Q92743 whole entry, looked up): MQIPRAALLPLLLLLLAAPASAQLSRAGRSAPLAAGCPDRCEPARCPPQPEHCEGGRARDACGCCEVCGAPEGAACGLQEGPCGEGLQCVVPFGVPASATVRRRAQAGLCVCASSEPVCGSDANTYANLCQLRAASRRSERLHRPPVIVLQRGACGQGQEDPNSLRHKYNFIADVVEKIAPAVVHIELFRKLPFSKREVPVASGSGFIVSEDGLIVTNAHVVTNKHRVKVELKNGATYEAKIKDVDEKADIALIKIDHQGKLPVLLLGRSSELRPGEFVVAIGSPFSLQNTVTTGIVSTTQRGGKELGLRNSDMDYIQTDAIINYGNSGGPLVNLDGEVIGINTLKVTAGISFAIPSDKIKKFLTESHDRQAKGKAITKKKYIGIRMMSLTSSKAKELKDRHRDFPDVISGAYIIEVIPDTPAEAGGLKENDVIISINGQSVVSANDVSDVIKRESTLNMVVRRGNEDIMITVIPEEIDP
SIAE primary: blocks human sialic acid acetylesterase. SIAE FP-Rh probe binding, fluorescence polarization. 0.69% of 370,000 active. inhibition, % at 9.66 µM;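 active = inhibition above a cutoff: mean of compounds within the control limits plus 3 SD of those, cut at about 17% in these data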;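 also: 0% = plate median of compound wells and 100% = probe without SIAE protein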
mABHD4 FP: ABHD4 (mouse) inhibition, primary FP screen | Q8VD66 | purified mABHD4, FP-Rh probe fluorescence polarization | inhibition, % at 8.92 µM | 0.54% of 370,000 active;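 active = inhibition exceeding the mean over every tested compound plus 3 SD, cut at about 30% in these data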;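 also: 0% = plate median of compound wells and 100% = S159A mutant with DMSO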
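Test system: mouse ABHD4 enzyme, wild type. Reagent: FP-Rh fluorescent activity-based probe, added after compound pre-incubation. Timing: pre-incubation 45 min, probe exposure 60 min, at 25 °C. Technique: FP readout, ex 525 nm / em 598 nm. Benchmarks: high control S159A mutant with DMSO, low control median of compound wells.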
ABHD4 confirm: ABHD4 (mouse) inhibition, FP confirmation. shares compounds with mABHD4 FP. purified mABHD4, FP-Rh probe fluorescence polarization. inhibition, % at 8.92 µM. 55% of 1,800 active. AID 720658;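 active = mean inhibition across replicates above the hit cutoff set in the primary screen, cut at about 30% in these data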;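 also: 0% = wild-type ABHD4 with DMSO and 100% = catalytically dead S159A mutant with DMSO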
SIAE inh conf: confirmation of human SIAE inhibitors; AID 1117263; shares compounds with SIAE primary; inhibition, % at 9.66 µM; 13% of 2,300 active; SIAE FP-Rh activity-based probe, fluorescence polarization;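 active = mean inhibition of the replicates above the hit cutoff set in the primary screen, cut at about 17% in these data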;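 also: 0% = SIAE with DMSO and probe and 100% = probe without SIAE; inhibitors lower polarization as more probe stays unbound to SIAE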
The depositor's hits bear a star. The list is not random: actives were taken first. Their share in the collection is about 1.8%.

For O=C(O)Cc1c[nH]c2cccc(O)c12 the results were TCR-CD3 inh 13, Tn6 DDE FP -2, DDE Tn7 FP inh -6, HTRA1 inh 9, SIAE primary 23*, mABHD4 FP 53*, ABHD4 confirm 23 and SIAE inh conf 12.
Screening CC(=O)Oc1ccc2c(=O)c(Oc3ccccc3)coc2c1OC(C)=O returned TCR-CD3 inh 10, Tn6 DDE FP -3, DDE Tn7 FP inh -3, HTRA1 inh 28, SIAE primary 20*, mABHD4 FP 37*, ABHD4 confirm 15 and SIAE inh conf 3.
For COc1ccc(OC)c(N/C(C)=C/C(=O)c2ccncc2)c1 the results were TCR-CD3 inh 5, Tn6 DDE FP 13, DDE Tn7 FP inh 6, HTRA1 inh 13, SIAE primary 21*, mABHD4 FP 49*, ABHD4 confirm 1 and SIAE inh conf 3.
For COC(=O)c1cc2c(c3c4cc(C)ccc4n(S(=O)(=O)c4cccc(C)c4)c13)C(=O)N(Cc1ccc(N(C)C)cc1)C2 the results were TCR-CD3 inh -3, Tn6 DDE FP -1, DDE Tn7 FP inh 0, SIAE primary 0 and mABHD4 FP 5.
Screening Cc1ccc(NC(=O)CN2C(=O)S/C(=C/c3ccc(O)c([N+](=O)[O-])c3)C2=O)cc1C returned TCR-CD3 inh 11, Tn6 DDE FP -2, DDE Tn7 FP inh -1, HTRA1 inh 10, SIAE primary 25*, mABHD4 FP 51*, ABHD4 confirm 63* and SIAE inh conf 4.
Screening O=C(COC(=O)c1ccc(O)cc1)Nc1ncc(Cl)cc1Cl returned TCR-CD3 inh 0, Tn6 DDE FP -5, DDE Tn7 FP inh -4, HTRA1 inh 2, SIAE primary -1 and mABHD4 FP 1.
O=C1N=c2ccccc2=C1c1sc(=S)n(NC(=O)c2ccccc2)c1O was read as TCR-CD3 inh 3, Tn6 DDE FP -2, DDE Tn7 FP inh 3, HTRA1 inh 7, SIAE primary 23*, mABHD4 FP 33*, ABHD4 confirm 42* and SIAE inh conf 31*.
`CC1=C([N+](=O)[O-])C(c2cccc(Br)c2)C2=C(N1)c1ccccc1C2=O` (stereo not drawn) gave TCR-CD3 inh 6, Tn6 DDE FP -3, DDE Tn7 FP inh 2, HTRA1 inh 14, SIAE primary 28*, mABHD4 FP 30*, ABHD4 confirm 35* and SIAE inh conf -2.
`O=[N+]([O-])c1ccccc1C(=Nc1ccccc1)c1c(O)cc(O)cc1O` gave TCR-CD3 inh -1, Tn6 DDE FP -4, DDE Tn7 FP inh 5, HTRA1 inh 4, SIAE primary 9, mABHD4 FP 30* and ABHD4 confirm 3.
Screening Cc1ccc(Nc2nc3ccccc3s2)c(C)c1 returned TCR-CD3 inh 4, Tn6 DDE FP 2, DDE Tn7 FP inh 0, HTRA1 inh -20, SIAE primary 2 and mABHD4 FP 19.
Screening COC(=O)C1CN(Cc2ccccc2)CCS(=O)(=O)N1Cc1cn(Cc2ccc(F)cc2)nn1 (stereo not drawn) returned Tn6 DDE FP 3, DDE Tn7 FP inh 9, SIAE primary 8 and mABHD4 FP -3.
For O=C(O)c1cccc(N/N=C/C2=C(Cl)c3cc(Cl)ccc3SC2)c1 the results were TCR-CD3 inh 3, Tn6 DDE FP -5, DDE Tn7 FP inh -10, HTRA1 inh -18, SIAE primary 21*, mABHD4 FP 30*, ABHD4 confirm 87* and SIAE inh conf 31*.
Screening O=C(Oc1ccc(/C=N/NC(=O)c2ccccc2F)cc1)c1ccccc1 returned TCR-CD3 inh -4, Tn6 DDE FP 0, DDE Tn7 FP inh 0, HTRA1 inh 2, SIAE primary -3 and mABHD4 FP 5.
Screening Cc1nc(NC(=O)/C=C/c2ccccc2)sc1C(=O)Nc1cccc(Cl)c1 returned TCR-CD3 inh 3, Tn6 DDE FP -7, DDE Tn7 FP inh -2, HTRA1 inh -16, SIAE primary -7 and mABHD4 FP 0.
`COC(=O)[C@]12C[C@H](CC(=O)NCCCCc3ccccc3)C(=O)N(Cc3ccco3)C1=C[C@H](C(C)(C)C)O[C@@H]2C` gave Tn6 DDE FP 4, DDE Tn7 FP inh -5, SIAE primary -5 and mABHD4 FP -8.
